Screening results deposited in PubChem BioAssay by several laboratories.
m5-HT2A agonist: activates the mouse 5-HT2A serotonin receptor; 0.66% of 360,000 active; activation, % at 7.6 µM; AID 624169; CHO-K1 mHTR2A beta-arrestin complementation, luminescence; percent of 30 µM serotonin response;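 active = activation above a run cutoff, the mean activation of all tested compounds plus 3 SD, cut at about 14% in these data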;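 also: 0% = plate median of compound wells and 100% = 30 µM serotonin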
PREPL inhibitor: human PREPL enzyme inhibition. Q4J6C6. recombinant PREPL, fluorescence polarization activity-based probe. inhibition, % at 5.96 µM. 0.68% of 320,000 active; in the data active = inhibition above about 43%;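 also: 0% = enzyme with DMSO and 100% = wells lacking enzyme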
MC4R ag barr: agonists of human melanocortin 4 receptor (MC4R) beta-arrestin. 0.98% of 360,000 active. activation, % at 8.9 µM. U2OS MC4R beta-arrestin complementation, luminescence; percent of melanotan II response, DMSO zero. AID 540308;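 active = activation above a per-plate cutoff, the mean activation of sample wells on that plate plus 3 SD, cut at about 8% in these data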
MC4R antagonist: human MC4R antagonism in cAMP assay. P32245. MC4R-expressing cells, MTII-stimulated cAMP, LANCE TR-FRET. inhibition, % at 6.5 µM. 0.48% of 360,000 active. AID 540295;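 active = inhibition above its plate's cutoff, the mean of tested wells on that plate plus 3 SD, cut at about 29% in these data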;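 also: 0% = Melanotan II alone and 100% = Melanotan II plus saturating MCL0020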
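Test system: U2OS cells stably expressing human melanocortin 4 receptor (MC4R); also added: Melanotan II challenge; compound: 6.5 µM single dose; timing: 30-min compound preincubation, 1-h Melanotan II challenge, 1-h detection, room temperature; signal: Eu-cAMP/anti-cAMP TR-FRET, emission 671 nm; repeats: one well per compound, no replicates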
Hep lipid drop: hepatic lipid droplet formation modulation; AML12 mouse hepatocytes, oleate lipid droplets, BODIPY imaging; inhibition, % at 6.5 µM; 0.4% of 240,000 active; AID 1656;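 active = lipid droplet intensity inhibited by at least 50%, with more than 500 cells counted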
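Assay system: AML12 mouse liver cells | Compound dosing: One dose, 6.5 µM compound | Read-out basis: Droplet intensity reduction, % inhibition | Measured by: Fluorescence imaging, 20x objective, two fields per well | Schedule: Overnight treatment with compound plus oleate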
NTR1 ag: NTR1 (human) agonism; AID 493036; activation, % at 20 µM; NTR1-U2OS beta-arrestin-GFP spot imaging, agonist mode; 0.17% of 330,000 active;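 active = activation at or above 40% of the spot to cytoplasm intensity ratio, with at least 20 cells analyzed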;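 also: 0% = DMSO without peptide and 100% = 100 nM NTR1 peptide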
Target sequence (P30989 whole entry, looked up): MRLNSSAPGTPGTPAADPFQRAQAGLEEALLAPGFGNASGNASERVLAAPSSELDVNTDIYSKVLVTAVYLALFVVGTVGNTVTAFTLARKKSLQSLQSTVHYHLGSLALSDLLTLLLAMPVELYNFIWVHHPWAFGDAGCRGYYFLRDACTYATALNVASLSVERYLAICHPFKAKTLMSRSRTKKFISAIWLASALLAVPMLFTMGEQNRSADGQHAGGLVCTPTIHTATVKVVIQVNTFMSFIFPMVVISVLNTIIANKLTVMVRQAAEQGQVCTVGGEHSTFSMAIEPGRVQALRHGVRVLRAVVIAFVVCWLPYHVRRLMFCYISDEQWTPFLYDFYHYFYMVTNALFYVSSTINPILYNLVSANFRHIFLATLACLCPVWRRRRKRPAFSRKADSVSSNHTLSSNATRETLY
MOR ag counter: counter-screen for mouse HTR2A agonists: human mu opioid receptor agonists; shares compounds with m5-HT2A agonist; U2OS OPRM1 beta-arrestin PathHunter, luminescence; DMSO 0%, DAMGO 9.3 µM 100%; activation, % at 9.3 µM; 5.3% of 2,300 active;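 active = mean activation above the mean of DMSO-only wells plus 3 SD, cut at about 0.5% in these data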
HTR2A ag conf: confirmation of mouse HTR2A serotonin receptor agonists; CHO-K1 PathHunter beta-arrestin recruitment, luminescence; DMSO 0%, 30 µM serotonin 100%; 19% of 2,300 active; activation, % at 7.6 µM; shares compounds with m5-HT2A agonist;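 active = mean activation across triplicates above the hit threshold derived in the original primary screen, cut at about 15% in these data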
Numbers without * were called inactive; · = no result shown. A selection: hits, their analogues and other compounds. The true share with any hit is near 2.7%.

SMILES	m5-HT2A agonist	PREPL inhibitor	MC4R ag barr	MC4R antagonist	Hep lipid drop	NTR1 ag	MOR ag counter	HTR2A ag conf
COc1ncc(-c2ccc3c(c2)S(=O)(=O)c2cccc(C(=O)O)c2C3=O)cn1	18*	11	0	0	·	2	-1	-3
CCC[C@H]1CN(c2ccccc2)C(=O)[C@@H]1CC(=O)NC	-2	·	-1	0	·	·	·	·
Cc1ccccc1C(=O)Nc1cccc(-c2cn3ccccc3n2)c1	16*	-3	0	7	-1	2	0	-5
Nc1ncnc2[nH]c(=S)[nH]c12	17*	·	-2	1	·	·	0	0
CCCCc1nnc(NC(=O)CSc2nc(=O)cc(N)n2-c2ccccc2)s1	16*	3	-1	6	-4	-2	-1	-2
Cc1ccc(Sc2c(O)c3ccccc3n(C)c2=O)cc1	2	·	1	12	10	·	·	·
O=S(=O)(NCc1ccc(F)cc1)c1cc(Br)ccc1Br	18*	-11	8	7	·	7	0	0
CN(c1ccccc1)c1nc(N)c([N+](=O)[O-])c(NCc2ccccc2)n1	-3	-11	2	-2	3	19	·	·
COc1ccc(C(C)C)cc1-c1cncc(NC(C)=O)n1	3	·	-2	4	·	·	·	·
O=S(=O)(c1cccc2cccnc12)N1CCOCC1	21*	-2	0	0	3	2	-1	-2
O=C(CCN1C(=O)c2cccc3cccc(c23)C1=O)NCc1ccco1	16*	-2	0	4	4	1	-1	-2
O=C(O)c1cccc2c1Cc1cc([N+](=O)[O-])ccc1-2	15*	·	-2	3	·	·	0	-1
CCC(NC(=S)NC1CCCCC1)c1ccc(C)cc1 (stereo unspecified)	-7	·	-1	9	2	0	·	·
O=C(NCCCN1CCCC1=O)c1ccccc1NS(=O)(=O)c1ccc(Br)cc1	-1	-7	-1	3	0	-1	·	·
Oc1ccccc1-c1nc(NCc2cccnc2)c2ccccc2n1	1	14	-3	-2	19	5	·	·
CC1=C(C(=O)N(C)C)CC(CC(=O)NC2CCCCC2)C(=O)N1CCCN1CCCC1=O (stereo unspecified)	16*	·	0	-4	·	·	-1	-4
COc1cc(NC(=O)c2ccc(F)cc2)c(OC)cc1Cl	4	-1	-1	-1	-7	1	·	·
CN1CCc2c(sc3c2c(=O)n(-c2cccc(Cl)c2)c2nncn32)C1	23*	8	-1	5	·	2	0	2
CC(=O)C1=C(C)NC(=O)NC1c1ccc(Cl)cc1 (stereo unspecified)	17*	15	-1	9	0	0	-1	-3
O=C(O)C(O)C(O)C(O)C(O)C(=O)O (stereo unspecified) (tested in a mixture with another compound)	20*	-4	1	4	·	1	-1	4
COc1ccc(CCn2c3c(c(=O)[nH]c2=O)C(NC(=O)c2cccs2)(C(F)(F)F)C(=O)N3)cc1OC (stereo unspecified)	15*	-2	-1	1	·	0	-1	-2
CC(C)CNC(=O)C1(C)CCCN1C(=O)Cc1cccc2ccccc12 (stereo unspecified)	2	·	1	0	·	·	·	·
Cc1cc(C)n(S(=O)(=O)c2ccccc2[N+](=O)[O-])n1	2	-4	-1	4	2	0	·	·
CC(=O)N1CCN(C(=O)c2ccc(S(=O)(=O)Nc3ccccc3Cl)cc2)CC1	16*	-9	-3	5	·	2	0.9*	6
COc1ccc2c(=O)c(Oc3ccc(C(=O)O)cc3)c(C(F)(F)F)oc2c1	2	7	-4	-3	-14	0	·	·
SMILES	m5-HT2A agonist	PREPL inhibitor	MC4R ag barr	MC4R antagonist	Hep lipid drop	NTR1 ag	MOR ag counter	HTR2A ag conf
CO[C@@H]1CN(C)C(=O)c2ccc(NC(=O)C3CCC3)cc2OC[C@H](C)N(CC2CCCCC2)C[C@H]1C	21*	·	·	·	·	·	0	-2
O=C(NCC1CCCO1)/C(=C/c1ccccc1F)NC(=O)c1ccccc1 (stereo unspecified)	1	-3	0	3	-15	-1	·	·
CC(=O)Oc1ccccc1-c1nc(/C=C/c2ccccc2)no1	2	·	-1	5	5	5	·	·
COc1ccc(OC)c(S(=O)(=O)N(C)CC(=O)N2CCCCC2)c1	16*	2	-1	-2	-5	0	-1	-2
CCOC(=O)c1c(C)n(C)c2ccc(OCC(O)CN3CCCCCC3)cc12 (stereo unspecified)	1	2	0	-2	·	2	·	·
COc1cc(OC)c(C(=O)NNC(=S)NC2CCCCC2)cc1OC	0	18	0	8	-2	1	·	·
O=C(c1ccccc1)c1ccc(OCC(O)CNCc2ccc(F)cc2)cc1 (stereo unspecified)	-3	·	3	10	-21	·	·	·
CCN(C(=O)C1CCN(S(=O)(=O)c2cccc3nonc23)CC1)c1ccccc1	15*	8	-1	1	·	-4	-1	-2
CC(C)(C)c1ccc(C(=O)NCCN2CCOCC2)cc1	-4	-4	-4	6	·	1	·	·
COc1cc(OC)c(NC(=O)C2CCCO2)cc1Cl (stereo unspecified)	16*	18	2	13	·	-1	-1	-2
CN(C)C(=O)c1ccc(NC(=O)c2ccccc2SCC(=O)N2CCCC2)cc1	-3	-4	-3	-5	·	0	·	·
COc1ccc(OCCOC(=O)Nc2ccccc2)cc1	12	-10	2	8	·	0	·	·
CCc1ccc(N2C(=O)CC(N3CCN(Cc4ccc5c(c4)OCO5)CC3)C2=O)cc1 (stereo unspecified)	0	11	-3	-2	4	2	·	·
COc1cccc(C(=O)C2=NN(C(C)=O)CC2c2ccco2)c1 (stereo unspecified)	-1	-3	0	1	7	-2	·	·
CCOC(=O)C(C(=O)Nc1cccc(C)n1)C1CCCCC1 (stereo unspecified)	14*	-6	3	-7	·	3	0	-4
CCOc1ccccc1N1CCN(Cc2ccc(Br)s2)CC1	48*	20	-2	-7	·	2	0	26*
COc1ccccc1C(=O)C1CCCN(Cc2ccc3c(c2)OCCO3)C1 (stereo unspecified)	33*	13	1	13	2	0	-1	16*
